Test results from the EternaBench riboswitch data.

Test system: MS2 coat protein
Assay: apparent Kd, MS2 coat protein; higher = weaker binding; RNA-MaP array; FMN 200 µM where present
How it was run: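 Green signal was scaled to red-channel RNA signal and control-cluster median Fmax, and the apparent Kd was taken as the median of filtered per-cluster binding-curve fits. The binding series used SNAP-549-labelled MS2 coat protein from 0.7 or 1.5 nM, doubling to 3 µM, on designs transcribed by stalled E. coli RNA polymerase on Illumina sequencing-chip clusters. Each series ran without and then with constant ligand in 100 mM Tris-HCl pH 7.5, 80 mM KCl, 4 mM MgCl2, BSA, DTT, yeast tRNA and Tween-20.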

[1] = designed as: ON switch for flavin mononucleotide, no ligand
[2] = ligand present: flavin mononucleotide, designed as: ON switch for flavin mononucleotide
[3] = designed as: OFF switch for flavin mononucleotide, no ligand
[4] = ligand present: flavin mononucleotide, designed as: OFF switch for flavin mononucleotide

| Sequence | apparent Kd [1] [nM] | apparent Kd [2] [nM] | apparent Kd [3] [nM] | apparent Kd [4] [nM] |
| --- | --- | --- | --- | --- |
| GUAGCAAUCGGAGGAUAUGGGUUGAUAACAUGAGGAUCACCCAUGUUAAUACUAGAAGGCCGAUUGCUACAAGAGCGAAAGCUC | 31.4 | 6.39 | – | – |
| GAACUGAAGCAUAGCUUUAGUCGUACAUGAGGAUCACCCAUGUAGGAUAUGGUAGGCAUCGCUUACUAGAAGGAUAGAGUGAUC | – | – | 172 | 87.1 |
| UUUGGGAGCACAGGAUAUGGCGCGUCGACCGCGCCAGAAGGGUGAUUCUGUUGGUGGCCACAUGAGGAUCACCCAUGUGCCUCC | 42.4 | 55.3 | – | – |
| GAGCUAUGAGGAUAUGCAUAUAUACGGUUUCGUGUGGUACUACAUGAGGAUCACCCAUGUAGAAGGCGUGGCAG | – | – | 17.4 | 17.9 |
| ACUUGUAAGCAGAAGGCAGUCAUUAUAUUCAUCAUGUAGACAUGAGGAUCACCCAUGUAGAGUACUGAGGAUAUGCAUCGAUAG | – | – | 6.41 | 8.85 |
| AGCGGCGCGGGCCACCGCAGAACCAGAAGGACAUGAGGAUCACCCAUGUAACAGAACAGGGCGGUGUAGGAUAUGGCAGGCUCG | – | – | 25.1 | 46.2 |
| UAUAUAUAGUAAGGAUAUAUAUUUAUUUUAUAAAUAGAAGGUACAGACAUGAGGAUCACCCAUGUUAUAAUAUGGACAUGUGGA | – | – | 52.5 | 69.4 |
| UUUAUACAUGAGGAUCACCCAUGUCAAUGUAGUCGAGGAUAUGGGCAGCCGUGAGGCGUACUAGAAGGCGAAGAGG | 203 | 64.9 | – | – |
| AAUAUAGAGCUGGACUCAAAAUAAACAUGAGGAUCACCCAUGUAGGAUAUCAGCACGAUAAGUGCUGAGAAGGACAUCCAGCUC | – | – | 15.4 | 14.2 |
| GGUGCUAUGUAGAAGGCAGAUCUGAUUCAGAUCUGAGGAUAUACAUGAGGAUCACCCAUGUUAUGCACCAGCACGAGAGUGCAU | – | – | 13.5 | 35.1 |
| GUGGAGUACGUAGGAUAUGUAGGAUAUUCCUACAUGAGGAUCACCCAUGUAUGCAUGGAAGAAGGACAGAAGGACGUGCUCCAG | 208 | 13.5 | – | – |
| CCUCUACAUGAGGAUCACCCAUGUGAGGAUAUAAGAUUGCGAAUUCCGCACUACGGUCUUAGAAGGCGCGUGGA | – | – | 16.4 | 30.5 |
| CCGGCUAAAGGAUAUGUGUGUAGCAACAUGAGGAUCACCCAUGUGAUGUCCUAGGUUAGCACAGAAGGUUACUAUU | – | – | 35.6 | 34.1 |
| UGGCUACAUGAGGAUCACCCAUGUCAGGAUAUGCCGUUGGAUUGACAUCGUCGUACGGGUAGAAGGGACUGCGU | – | – | 59.8 | 58.3 |
| GCGGUACAUGAGGAUCACCCAUGUCAGGAUAUCCGCUGUUUGUUGAUUGGCAGGCGGUGGAGAAGGGACUUCGC | – | – | 35.2 | 33.4 |
| UGAUUGGACAGAGGAUAUACGUGCUAGAGAUACUAGCAAAAUAUCCUCACAUGAGGAUCACCCAUGUAGAAGGCUGUCCAAUCU | – | – | 17.3 | 85.1 |
| UUACUCAUGUAAGGAUAUGCAGCCGAAGCGGCUGCAGAAGGUACUAUAAUACAUGAGGAUCACCCAUGUAAAAUAAAUAAAGUU | 20.4 | 16.3 | – | – |
| GGGUAACAUGAGGAUCACCCAUGUGAGGAUAUCCUAGGGAUGGAAGCUCGGCCAACCAGGAGAAGGUACUAAAG | – | – | 73.9 | 131 |
| CCGGAAAUACAGGAUAUAGGAGUAAAUAUACUCCUAGAAGGGUAUACAUGAGGAUCACCCAUGUGUCCUACCGG | – | – | 26.6 | 27.3 |
| AGUACUACAGGAUAUACAUGAAUGAUAAUCAUUACCCUUAUACAUGAGGAUCACCCAUGUAGAAGGGUAGUACA | – | – | 16.4 | 20 |
| UCCGAAUCGUAGAAGGGUGACAUGAGGAUCACCCAUGUGCAGCAGCCGUGAACGGCCAUGCUGCCACAGGAUAUACGAUGGAGU | 41.1 | 56.2 | – | – |
| GAUCGCCAUGUCAGGAUAUCUUGUAUACCCACGUUAGAGAAGGGACAUGAGGAUCACCCAUGUACCCUGGUUUU | – | – | – | 16.4 |
| GGCAGACAUGAGGAUCACCCAUGUCGGCCGUUAGGAGGAUAUCGGUGAUAUCUGUCUCGCCGAGAAGGUUUAAUUA | 11.5 | 12.1 | – | – |
| UCUUAACAUGAGGAUCACCCAUGUGAGGAUAUGAUGCAGCAGUGGUCUACGCUGUGCAUCAGAAGGUACAUGGG | – | – | 23 | 20.1 |
| ACGUCUUAGUAGAAGGGACUUCGGCUGGUAAGCAUCAUCUCCUUCUCACAUGAGGAUCACCCAUGUCAGGAUAUACUAAGAGUC | – | – | 7.24 | 7.35 |
| AAUUAUUAUUGAGGAUAUGGUAGUGAAACACUACCAGAAGGCGGUAUAAACAUGAGGAUCACCCAUGUGAGCCUGAUGCUUAUG | – | – | 24.2 | 44.2 |
| CGCAAUAUACAGAAGGAGUUAUUUAGAGGAUUACUAGGAUAUGUUCACAUGAGGAUCACCCAUGUCAUAUGGAGUUUUAUUGCG | – | – | 9.43 | 8.27 |
| AACAUACUAUACAUGAGGAUCACCCAUGUUUGGGCACUGUACAGAAGGCACGGGCAAAUGCGAGGUGAGGAUAUGUAGUUAGUG | 64.8 | 18.8 | – | – |

| Sequence | apparent Kd [1] [nM] | apparent Kd [2] [nM] | apparent Kd [3] [nM] | apparent Kd [4] [nM] |
| --- | --- | --- | --- | --- |
| GGAUCCAACACAGGAUAUGCUGGACUUUGUCCAGCAGAAGGGUGACAUGAGGAUCACCCAUGUAAUAGGAUCCAUAUAUUUAAU | 624 | 198 | – | – |
| CGCCGACAUGAGGAUCACCCAUGUCACAUCUGGUCAGGAUAUGGUGUGGUUUGGCUAUUGCCAGAAGGGACCUCAG | 101 | 102 | – | – |
| AAUAACAGAGGAUAUACUGUUUUAUGUAUUUAUUAUUUUAAACAUGAGGAUCACCCAUGUAGAAGGCUGAGUAA | – | – | 24.6 | 23.4 |
| GCUGCGCGAGGAUAUGCGGUUUGUGCUGUGGCCCGUGGCGUACAUGAGGAUCACCCAUGUAGAAGGCGUGUGGG | – | – | 26.1 | 28.9 |
| UAGAUGUGAGGAUAUACGUAGAUGCAGGUUCGUGUGGUGCUACAUGAGGAUCACCCAUGUAGAAGGCACGUCUU | – | – | 19.3 | 20.2 |
| AGACCGCUACGCCGGUUUCACGCACAGGAUAUGCGGUUACAUGAGGAUCACCCAUGUGGCCAUGUGCAGAAGGGUGGUUCGUUA | 36.1 | 11.5 | – | – |
| AAAACAUGAGGAUCACCCAUGUAAAGAUCGGUUAAUAGAGGUGAGGAUAUACGAAGUUAAAGCUGGUAGAAGGCACUGGGUACA | 78.5 | 51.3 | – | – |
| AAACAAGGAUCAGGAUAUGUGAAAGUAGACCGACAUGAGGAUCACCCAUGUACGACAAGACUCGUACAGAAGGGAUGCACAUGA | 73.3 | 165 | – | – |
| UUUAGUAUCUAGGAUAUCUAGUACAUAGUAUCUAGAGAAGGAGAUACAUGAGGAUCACCCAUGUUCUGUGUUCU | – | – | 23.4 | 58.4 |
| GGGUACAUCGGAGGAUAUCAUGUAAAUACAUGAGGAUCACCCAUGUCGAUGGAGACAUCGGAGAUUGAGAAGGCCUAUGUACCG | 194 | 9.34 | – | – |
| AGCAUGUAAGGAUAUGCAAGUGGCACGGAUAGUACCAGAAAGCAGAAGGUACAUGAGGAUCACCCAUGUGCUCC | – | – | 26.8 | 94.9 |
| UAUAUAUAGUAAGGAUAUGUAUAUAUUUUGUAAACAGAAGGUACUGACAUGAGGAUCACCCAUGUUUUAGUGUGGGCAUGUAGA | – | – | 80.8 | 130 |
| AAAACGUCAGGAUAUCCAAUAUAUGACAUGAGGAUCACCCAUGUUUCCACUCGUACCUCCGGAGAAGGGACAAAUA | – | – | 41.5 | 34 |
| UGUAUUAACGGAGGAUAUCGAUAUCAAACAUGAGGAUCACCCAUGUUGAGGAUCACCCAUGUCCACGAGAAGGCCGGCGUACUC | 30.3 | 30 | – | – |
| UUGUCGCAUGUAGGAUAUGUAUGUUAUUAUCAUACAGAAGGACAUGAGGAUCACCCAUGUGUAUUAUUAUUAUAUGUUACAUAU | – | – | 20.4 | 19.8 |
| AGAUGGCGAGGAUAUACAUGAGGAUCACCCAUGUGAGAUAAAUAAGUGAGGAAGAAAAGUAGAAGGCGCUGUCA | – | – | 81.3 | 387 |
| UGUAUUAACGGAGGAUAUCGAUAUCAAACAUGAGGAUCACCCAUGUUGAGGAUCACCCAUGUCCAUGAGAAGGCCGGCGUACUC | 41.8 | 32.9 | – | – |
| GGUACUCAAAGAGUACGGAGUCGAACAUGAGGAUCACCCAUGUAGGAUAUGCAAAGCUAGAAGUAGCAGAAGGACAUGUGCAGC | – | – | 15 | 17.1 |
| AUCAGCUCGUCAGGAUAUAUGUCACUGCUUCGGCAGUGUGGUAAGAUCACAUGAGGAUCACCCAUGUAGAAGGGACGAGCUGAU | – | – | 29.7 | 78 |
| UUGGGACUAUCAGGAUAUGGUGUAGCCUAGUAAAGGACAUGAGGAUCACCCAUGUACCAUUGGUACCAGAAGGGAUGAUCCUAC | 173 | 46 | – | – |
| UUACCCUCAGUAAGGAUAUCUUUAUCUGCUGAUAUAGAGAAGGUACAUGAGGAUCACCCAUGUGCGAUUGGGCU | – | – | 116 | 282 |
| UUAUUUAUACAAGGAUAUCUAUUGUUAAUACGACUUACAUGAGGAUCACCCAUGUUUUUAUGUUUAGAGAAGGUGUAUUUUCAG | 41.4 | 31.8 | – | – |
| UUAGAGAAGGAGGAUAUGCUGUUCUGUCACGUAGCAGAAGGCCUUACAUGAGGAUCACCCAUGUUGAUCCCAGU | – | – | 618 | 576 |
| UGAUCGAAAGAUCAUAGAUUCUGCUAGGAUAUGCAGAAGUUGCGAUUUACAUGAGGAUCACCCAUGUAGAAGGAGUAGAGUCUA | – | – | 7.16 | 7.16 |
| AUUUCGUUAGCAGGAUAUGGACAGGCCUGUCCGUAUUGAGUCAGUAACAUGAGGAUCACCCAUGUCCAGAAGGGCUCGAAGUAG | – | – | 8.06 | 13.9 |
| UUUACAUGAGGAUCACCCAUGUUAAAAUAAUUAAUUAUAAGUGAGGAUAUAUAAAUUAUAAAAUUGUAGAAGGCACUGGGUAUU | 22 | 23.4 | – | – |
| AAAAAGGCAGGAUAUACAUGAGGAUCACCCAUGUAGUUGACAAAAAAGAGUCAACAGUGUAGAAGGGCCAAAAA | – | – | 19.3 | 24.6 |
